Results as given in ChEMBL document CHEMBL1126905, “Inhibitors of cholesterol biosynthesis. 2. 3,5-Dihydroxy-7-(N-pyrrolyl)-6-heptenoates, a novel series of HMG-CoA reductase inhibitors” (J Med Chem, 1993).

How the values were obtained:
[1] = target: T1, 3-hydroxy-3-methylglutaryl-coenzyme A reductase (Rattus norvegicus, UniProt P51639); assay: Inhibition of rat liver microsomal HMG-CoA reductase
T1 sequence (P51639 whole entry): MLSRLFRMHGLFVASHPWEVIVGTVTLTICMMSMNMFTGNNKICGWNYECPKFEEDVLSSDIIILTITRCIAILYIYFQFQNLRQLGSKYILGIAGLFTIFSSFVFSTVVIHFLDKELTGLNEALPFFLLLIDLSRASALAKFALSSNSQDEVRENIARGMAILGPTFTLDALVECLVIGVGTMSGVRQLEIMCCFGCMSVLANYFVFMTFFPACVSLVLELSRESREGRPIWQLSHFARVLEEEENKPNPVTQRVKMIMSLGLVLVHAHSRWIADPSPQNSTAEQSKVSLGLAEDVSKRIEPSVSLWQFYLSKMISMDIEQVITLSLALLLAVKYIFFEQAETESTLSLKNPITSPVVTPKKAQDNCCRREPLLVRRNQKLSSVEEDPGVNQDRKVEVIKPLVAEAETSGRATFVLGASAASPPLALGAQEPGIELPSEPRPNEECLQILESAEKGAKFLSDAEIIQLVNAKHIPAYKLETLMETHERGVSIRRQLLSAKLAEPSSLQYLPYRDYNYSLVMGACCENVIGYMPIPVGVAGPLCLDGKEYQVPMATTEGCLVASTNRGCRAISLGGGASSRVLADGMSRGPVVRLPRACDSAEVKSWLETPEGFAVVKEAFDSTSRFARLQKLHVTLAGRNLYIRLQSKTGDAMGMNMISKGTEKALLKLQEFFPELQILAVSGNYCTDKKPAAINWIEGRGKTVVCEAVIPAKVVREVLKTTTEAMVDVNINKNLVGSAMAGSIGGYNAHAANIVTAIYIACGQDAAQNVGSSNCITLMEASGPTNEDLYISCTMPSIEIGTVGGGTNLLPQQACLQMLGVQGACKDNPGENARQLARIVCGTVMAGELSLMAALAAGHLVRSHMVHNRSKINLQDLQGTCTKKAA
Summary of the method: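 Test agents run as sodium salts of the dihydroxy carboxylic acids, against rat liver microsomal enzyme. Five dose levels per inhibitor, at least in duplicate, on at least two separate occasions. IC50 given as the mean, with pravastatin sodium salt as reference.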

[2] = Lipophilicity was determined; assay type: physicochemical; details: octanol/water

Row | IC50 [1] [nM] | logD [2] | Compound
1 | 2 | 2.1 | COC(=O)C[C@H](O)C[C@H](O)/C=C/n1c(C(C)C)cc(-c2ccc(F)cc2)c1-c1ccc(F)cc1
2 | 105 |  | COC(=O)C[C@H](O)C[C@H](O)CCn1c(C(C)C)cc(-c2ccc(F)cc2)c1-c1ccc(F)cc1
3 | 0.5 | 2.8 | COC(=O)C[C@H](O)C[C@H](O)/C=C/n1c(C(C)C)cc(-c2cccc(Br)c2)c1-c1ccc(F)cc1
4 | 0.3 |  | COC(=O)C[C@H](O)C[C@H](O)/C=C/n1c(-c2ccc(F)cc2)c(-c2ccc(F)cc2)c(Br)c1C(C)C
5 | 3 |  | CC[C@H](C)C(=O)O[C@H]1C[C@@H](C)C=C2C=C[C@H](C)[C@H](CC[C@@H]3C[C@@H](O)CC(=O)O3)[C@H]21 [LOVASTATIN]
6 | 71 |  | COC(=O)C[C@H](O)C[C@H](O)/C=C/n1c(C(C)C)cc(-c2ccc(F)cc2)c1-c1cccc(Cl)c1
7 | 2 |  | COC(=O)C[C@H](O)C[C@H](O)/C=C/n1c(C(C)C)cc(-c2ccccn2)c1-c1ccc(F)cc1
8 | 69 |  | COC(=O)C[C@H](O)C[C@H](O)/C=C/n1c(C(C)C)cc(-c2ccc(F)cc2)c1-c1cccc(Br)c1
9 | 5 | 0.9 | COC(=O)C[C@H](O)C[C@H](O)/C=C/n1c(C(C)C)cc(-c2ccncc2)c1-c1ccc(F)cc1
10 | 5 |  | CC[C@H](C)C(=O)O[C@H]1C[C@H](O)C=C2C=C[C@H](C)[C@H](CC[C@@H](O)C[C@@H](O)CC(=O)O)[C@H]21 [PRAVASTATIN SODIUM]
11 | 2 | 2.57 | COC(=O)C[C@H](O)C[C@H](O)/C=C/n1c(C(C)C)cc(-c2cccc(Cl)c2)c1-c1ccc(F)cc1
12 | 2 |  | COC(=O)C[C@H](O)C[C@H](O)/C=C/n1c(C(C)C)cc(-c2ccccc2)c1-c1ccc(F)cc1
13 | 25 |  | COC(=O)C[C@H](O)C[C@H](O)/C=C/n1c(C(C)C)cc(-c2ccc(F)cc2)c1-c1ccccc1
